The values below come from PMC2674521 (Journal of pharmaceutical sciences, 2009).

Several values for one entry are separate records, joined by “and”; a condition that tells them apart may be missing. Equal entries are not always repeated. Where two headings read alike, the source gives them in different places. A value given as a limit tells only on which side of the number the result lay.

The conditions of data set [1]: no reference given; cited from earlier work.
A further data set deals with HSA. To be noted: cited from earlier work.
The next data set concerns RSA. The conditions noted are these: ref 46; cited from earlier work.
Data set [2] deals with T1, canine serum albumin (CSA) (Canis lupus familiaris, UniProt P49822). The data set is classed as in vitro ADME. The conditions noted are these: for Unbound level: CSA solutions containing warfarin; for Free tracer: CSA solutions with added ibuprofen.
Data set [3] deals with T2, human serum albumin (HSA) (Homo sapiens, UniProt P02768). The data set is classed as in vitro ADME. The conditions noted are these: for increase in free radiopharmaceutical level: 8:1 warfarin:HSA mole ratio vs drug-free; for Unbound [^64Cu]Cu-PTSM: HSA; for % Free [^64Cu]Cu-PTSM: 49°C, 2.5% v/v ethanol. The method in brief: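 HSA (globulin-free, ≥99.5% fatty acid free) reconstituted in 0.9% saline at 0.66 mM. 100 µL of drug in saline (3.3–53 mM, pH 7) or saline alone (drug-free control) added to 1.0 mL, giving 40 mg/mL HSA at 0.5:1–8:1 drug:HSA. 2–8 µCi 64Cu tracer added and vortexed. Triplicate aliquots ultrafiltered (30,000 Da NMWL) within 5 min, 64Cu gamma-counted.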

Data set [4] addresses T2, human serum albumin (HSA). To be noted: cited from earlier work; for % bound to HSA: 40 mg/mL HSA solution.
Data set [5] deals with rat serum. The data set is classed as in vitro ADME.
Data set [6] addresses rat serum (Rattus norvegicus, UniProt P02770). The conditions noted are these: RSA solution; cited from earlier work.
The target in data set [7] is T1, canine serum albumin (CSA). To be noted: no competing drug; cited from earlier work.
A short description of data set [8]: Ultrafiltration of [^64Cu]Cu-PTSM in protein-free saline. The method in brief: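 Membrane-integrity control without protein: 25 µL ethanol (2.5% v/v) added to 1.0 mL saline containing [64Cu]Cu-PTSM, compared with saline alone. Ultrafiltered through 30,000 Da NMWL membranes, n = 5 per group. % free tracer from 64Cu gamma counts of measured ultrafiltrate and starting-solution volumes.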

The conditions of data set [9]: ref 37, 38; cited from earlier work.
Where [10] appears, read: HSA solutions with even high concentrations of L-tryptophan.
Setting [11] is: drug-free HSA control (drug:HSA mole ratio 0), 40 mg/mL HSA.
[12] abbreviates: ibuprofen:HSA mole ratio 0.5, 40 mg/mL HSA.
Setting [13] is: ibuprofen:HSA mole ratio 1, 40 mg/mL HSA.
Where [14] appears, read: ibuprofen:HSA mole ratio 2, 40 mg/mL HSA.
Setting [15] is: ibuprofen:HSA mole ratio 4, 40 mg/mL HSA.
The mark [16] stands for this setting: ibuprofen:HSA mole ratio 8, 40 mg/mL HSA.
Where [17] appears, read: ibuprofen:HSA mole ratios up to 4:1.
Where [18] appears, read: warfarin:HSA mole ratio 0.5, 40 mg/mL HSA.
The mark [19] stands for this setting: warfarin:HSA mole ratio 1, 40 mg/mL HSA.
Setting [20] is: warfarin:HSA mole ratio 2, 40 mg/mL HSA.
[21] abbreviates: warfarin:HSA mole ratio 4, 40 mg/mL HSA.
Where [22] appears, read: warfarin:HSA mole ratio 8, 40 mg/mL HSA.

T2 sequence (P02768 25-609): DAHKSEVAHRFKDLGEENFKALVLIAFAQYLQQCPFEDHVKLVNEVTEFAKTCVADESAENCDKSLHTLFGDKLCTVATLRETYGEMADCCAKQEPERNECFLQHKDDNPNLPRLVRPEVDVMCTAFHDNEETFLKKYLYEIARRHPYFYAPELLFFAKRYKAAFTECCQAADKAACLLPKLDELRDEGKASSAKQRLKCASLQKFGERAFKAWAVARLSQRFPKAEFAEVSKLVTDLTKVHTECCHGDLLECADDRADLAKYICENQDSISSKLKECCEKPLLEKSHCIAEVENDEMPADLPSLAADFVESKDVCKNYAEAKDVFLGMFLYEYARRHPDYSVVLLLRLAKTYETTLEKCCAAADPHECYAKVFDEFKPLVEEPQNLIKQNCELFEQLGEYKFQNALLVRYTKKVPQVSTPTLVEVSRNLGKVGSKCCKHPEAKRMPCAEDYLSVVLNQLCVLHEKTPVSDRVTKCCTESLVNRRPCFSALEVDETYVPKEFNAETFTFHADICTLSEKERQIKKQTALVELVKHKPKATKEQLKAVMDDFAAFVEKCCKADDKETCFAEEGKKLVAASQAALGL
T1 sequence (P49822 25-608): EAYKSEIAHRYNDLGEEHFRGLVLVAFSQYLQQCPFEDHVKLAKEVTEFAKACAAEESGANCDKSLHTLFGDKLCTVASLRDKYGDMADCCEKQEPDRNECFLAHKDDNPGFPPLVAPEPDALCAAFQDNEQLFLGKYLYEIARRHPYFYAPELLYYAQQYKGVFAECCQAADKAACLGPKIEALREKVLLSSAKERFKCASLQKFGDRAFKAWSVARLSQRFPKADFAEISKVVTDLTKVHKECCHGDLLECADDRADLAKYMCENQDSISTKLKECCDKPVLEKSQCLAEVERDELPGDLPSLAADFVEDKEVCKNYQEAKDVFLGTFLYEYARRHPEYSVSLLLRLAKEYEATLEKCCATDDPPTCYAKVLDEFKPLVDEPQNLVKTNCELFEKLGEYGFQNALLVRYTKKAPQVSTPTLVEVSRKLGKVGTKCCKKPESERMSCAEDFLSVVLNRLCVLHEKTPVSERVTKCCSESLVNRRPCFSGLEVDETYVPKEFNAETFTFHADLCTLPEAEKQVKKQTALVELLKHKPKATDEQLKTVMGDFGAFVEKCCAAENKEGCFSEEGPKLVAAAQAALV
Chain of rat serum (Rattus norvegicus, UniProt P02770) (P02770 25-608): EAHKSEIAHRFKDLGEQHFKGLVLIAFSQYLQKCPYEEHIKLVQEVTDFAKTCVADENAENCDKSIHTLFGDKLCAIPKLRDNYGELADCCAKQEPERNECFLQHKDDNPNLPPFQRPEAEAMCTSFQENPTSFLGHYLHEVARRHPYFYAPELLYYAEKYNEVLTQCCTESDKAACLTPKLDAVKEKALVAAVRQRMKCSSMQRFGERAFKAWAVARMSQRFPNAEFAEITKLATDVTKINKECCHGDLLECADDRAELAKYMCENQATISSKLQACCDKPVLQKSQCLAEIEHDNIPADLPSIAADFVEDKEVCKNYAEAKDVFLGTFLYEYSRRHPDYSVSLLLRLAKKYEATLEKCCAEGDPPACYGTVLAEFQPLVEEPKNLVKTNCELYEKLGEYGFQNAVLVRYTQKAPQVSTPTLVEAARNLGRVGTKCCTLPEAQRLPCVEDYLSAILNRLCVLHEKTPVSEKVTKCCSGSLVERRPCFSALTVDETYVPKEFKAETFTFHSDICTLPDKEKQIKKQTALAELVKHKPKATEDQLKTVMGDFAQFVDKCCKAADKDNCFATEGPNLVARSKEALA

Regarding `CC1(C)S[C@@H]2[C@H](NC(=O)Cc3ccccc3)C(=O)N2[C@H]1C(=O)O` [Benzylpenicillin], the “extent of protein binding in human plasma” value in data set [1] is reported as 50%. In the data set on HSA (ref 10), the “affinity constant for the IIA site of HSA” value is 1200 M⁻¹. For the same compound, in the data set with HSA (ref 40-42), the “affinity (Ka) for the IIA site of HSA” value was 1200 M⁻¹. For the same compound, the “affinity for site IIA of HSA (Ka)” value in the data set on HSA (reference not given) was 1200 M⁻¹.

For the compound `Cn1nnnc1SCC1=C(C(=O)O)N2C(=O)[C@@H](NC(=O)[C@H](O)c3ccccc3)[C@H]2SC1` [Cephmandole], in the data set on HSA (ref 32), the “binding to HSA (Ka)” value was 1200 M⁻¹.

In the case of `NS(=O)(=O)c1cc(C(=O)O)c(NCc2ccco2)cc1Cl` [Furosemide], the “binding to RSA” value with RSA was ≤ 99.1%.

As to `CC(C)Cc1ccc(C(C)C(=O)O)cc1` (stereo not shown) [Ibuprofen], the “affinity (Ka) for the IIIA site of HSA” value in the data set on HSA (ref 10) is 2.7e+06 M⁻¹. Also, the “affinity for the IIIA site of HSA (Ka)” value with HSA (reference not given) was 2.7e+06 M⁻¹.

As to `N[C@@H](Cc1c[nH]c2ccccc12)C(=O)O` [L-tryptophan], the “affinity (Ka) for the IIIA site of HSA” value in the data set with HSA (ref 29-31) was 10000 M⁻¹.

For `CC(=O)CC(c1ccccc1)c1c(O)c2ccccc2oc1=O` (stereo not shown) [Warfarin], the “affinity for HSA (Ka)” value with HSA (ref 45), with HSA (ref 47) and in the data set on HSA (reference not given) was 340000 M⁻¹ in each case.

In [2], `CN=C([S-])N/N=C(C)/C(C)=N/NC([S-])=NC.[Cu+2]` [[^64Cu]Cu-ATSM, diacetyl bis(N^4-methylthiosemicarbazonato)copper(II)] displayed an Unbound level of 37.0%. Moreover, the Free tracer in [2] is recorded as 43.8%. Further, the “increase in free radiopharmaceutical level” value in data set [3] is 300–500%. Also, the “displacement from HSA” value is “not observed” in data set [3] (setting [10]) and “no displacement” in data set [3] (setting [17]). Besides, the “% Free (corrected)” value in data set [3] (setting [11]) is on record as 5.9 ± 0.4%; in [3] (setting [12]) it was 7.1 ± 0.6%; in data set [3] (setting [13]), 7.5 ± 0.8%; in data set [3] (setting [14]) it was 8.2 ± 1.1%; in data set [3] (setting [15]), 7.3 ± 0.8%; in data set [3] (setting [16]), 10.5 ± 1.1%. Moreover, the “% Free (corrected)” value is 7.3 ± 0.2% in data set [3] (setting [18]); 9.4 ± 0.8% in data set [3] (setting [19]); 12.4 ± 0.9% in [3] (setting [20]); 14.5 ± 0.6% in data set [3] (setting [21]); 19.0 ± 1.7% in data set [3] (setting [22]). Also, the “% bound to HSA” value in data set [4] is recorded as “approx. 95%”.

As to `CN=C([S-])N/N=C/C(C)=N/NC([S-])=NC.[Cu+2]` [[^64Cu]Cu-PTSM, pyruvaldehyde bis(N^4-methylthiosemicarbazonato)copper(II)], in [2] (40 mg/mL CSA, 8:1 mole ratio of warfarin (first value)), the free fraction came to 36.1 ± 2.8%. Besides, in data set [3] (1:1 fatty acid:HSA ratios (capric, myristic, palmitic, oleic)), the “effect of fatty acid addition on HSA binding” value is given as “little effect”. Further, the “level of free [^64Cu]Cu-PTSM relative to fatty acid-free” value in data set [3] (6:1 fatty acid:HSA mole ratios (capric, myristic, palmitic, oleic)) is recorded as “approximately doubled”. Also, the “increase in free radiopharmaceutical level” value in [3] is 300–500%. For the same compound, the “displacement from HSA” value in data set [3] (setting [10]) is “not observed”; in data set [3] (cephmandole, drug:HSA mole ratios up to 4:1), “not displaced”; in data set [3] (setting [17]), “no displacement”. Also, the “% free” value in data set [3] (HSA with highest concentration of tryptophan, 4.8 mM (1.0 mg/mL)) is given as 3.2 ± 0.1%; at rat serum [6] it was 14.1 ± 0.3%; in data set [4] (HSA solution), 4.3 ± 0.2%. Further, the “Unbound [^64Cu]Cu-PTSM” value turned out to be 3.8 ± 0.2% in data set [3] (incubated at 49°C for 30 min) and 4.2 ± 0.6% in [3] (room temperature control solutions). For the same compound, the “% Free (corrected)” value in data set [3] (benzylpenicillin:HSA mole ratio 0.5, 40 mg/mL HSA) is reported as 3.8 ± 0.1%; in data set [3] (benzylpenicillin:HSA mole ratio 1, 40 mg/mL HSA) it was 3.5 ± 0.1%; in [3] (benzylpenicillin:HSA mole ratio 2, 40 mg/mL HSA) it was 3.3 ± 0.2%; in data set [3] (benzylpenicillin:HSA mole ratio 4, 40 mg/mL HSA), 3.4 ± 0.1%; in [3] (benzylpenicillin:HSA mole ratio 8, 40 mg/mL HSA), 3.3 ± 0.1%; in [3] (cephmandole:HSA mole ratio 0.5, 40 mg/mL HSA), 3.5 ± 0.1%. Also, the “% Free (corrected)” value in data set [3] (cephmandole:HSA mole ratio 1, 40 mg/mL HSA) was 3.2 ± 0.2%; in data set [3] (cephmandole:HSA mole ratio 2, 40 mg/mL HSA) it was 3.5 ± 0.1%; in data set [3] (cephmandole:HSA mole ratio 4, 40 mg/mL HSA), 4.2 ± 0.2%; in [3] (setting [11]) it was 4.0 ± 0.1% and 4.0% and 4.0 ± 0.4%; in data set [3] (furosemide:HSA mole ratio 1, 40 mg/mL HSA) it was 8.4 ± 0.2%; in [3] (setting [12]), 3.4 ± 0.1%. Moreover, the “% Free (corrected)” value in [3] (setting [13]) is on record as 3.4 ± 0.3%; in [3] (setting [14]), 3.2 ± 0.5%; in data set [3] (setting [15]) it was 4.8 ± 0.2%; in [3] (setting [16]) it was 10.1 ± 0.6%; in data set [3] (phenylbutazone:HSA mole ratio 1, 40 mg/mL HSA) it was 7.1 ± 0.1%; in [3] (phenylbutazone:HSA mole ratio 8, 40 mg/mL HSA) it was 28.7 ± 0.8%. Besides, the “% Free (corrected)” value in [3] (setting [18]) was 4.6 ± 0.1%; in data set [3] (setting [19]) it was 5.8 ± 0.7%; in data set [3] (setting [20]), 7.7 ± 0.8%; in data set [3] (setting [21]), 14.8 ± 0.3%; in [3] (setting [22]) it was 20.1 ± 1.5%. Moreover, the “% Free [^64Cu]Cu-PTSM” value in [3] (capric acid:HSA 1:1, 40 mg/mL HSA) is on record as 7.5 ± 0.3 (4) %; in data set [3] (capric acid:HSA 6:1, 40 mg/mL HSA), 12.6 ± 3.5 (5) %; in [3] (myristic acid:HSA 1:1, 40 mg/mL HSA), 6.8 ± 0.3 (4) %; in [3] (myristic acid:HSA 6:1, 40 mg/mL HSA), 14.6 ± 0.8 (5) %; in data set [3] (oleic acid:HSA 1:1, 40 mg/mL HSA), 6.0 ± 0.3 (4) %; in data set [3] (oleic acid:HSA 6:1, 40 mg/mL HSA), 12.7 ± 0.7 (4) %. The “% Free [^64Cu]Cu-PTSM” value is 5.6 ± 0.2 (3) % in [3] (palmitic acid:HSA 1:1, 40 mg/mL HSA); 9.6 ± 0.3 (4) % in [3] (palmitic acid:HSA 6:1, 40 mg/mL HSA); 14.7 ± 1.2% in the data set with rat serum [5] (drug:RSA mole ratio 0); 20.2 ± 0.7% with rat serum [5] (furosemide:RSA mole ratio 1); 28.6 ± 0.6% in the data set with rat serum [5] (furosemide:RSA mole ratio 8); 18.6 ± 0.4% with rat serum [5] (phenylbutazone:RSA mole ratio 1). In addition, the “% Free [^64Cu]Cu-PTSM” value in the data set on rat serum [5] (phenylbutazone:RSA mole ratio 8) was determined as 20.6 ± 0.4%; with rat serum [5] (warfarin:RSA mole ratio 1), 19.8 ± 0.5%; in the data set with rat serum [5] (warfarin:RSA mole ratio 8), 24.1 ± 0.5%. Besides, the “increase in free [^64Cu]Cu-PTSM in solution” value in [3] (furosemide:HSA 8:1 mole ratio vs drug-free) is on record as > 700%. Further, the “% bound to HSA” value in [4] is recorded as “approx. 95%”. Further, the “% free in canine serum albumin (CSA) solutions” value in data set [7] is given as “approximately 42%”. The “Free tracer (% free)” value in data set [8] (saline + 2.5% v/v ethanol) is on record as 68.0 ± 2.3%; in [8] (saline control), 67.2 ± 0.7%. For the same compound, in [9], the “log P” value is 1.9.

On to `C=CC1=C(C)/C(=C/c2[nH]c(Cc3[nH]c(/C=C4\NC(=O)C(C)=C4C=C)c(C)c3CCC(=O)O)c(CCC(=O)O)c2C)NC1=O` [bilirubin], for which, in the data set on HSA (site believed distinct from the IIA and IIIA drug sites, no reference given), the “association with HSA (Ka)” value is 9.5e+07 M⁻¹.

For the compound “ethylglyoxal bis(thiosemicarbazonato)copper(II) [[^64Cu]Cu-ETS]”, the Unbound level in [2] stood at 40.4%. In [2], this compound registered a Free tracer of 39.5%. For the same compound, the “% Free (corrected)” value in data set [3] (setting [11]) stood at 40.6 ± 1.1%; in data set [3] (setting [12]) it was 43.9 ± 2.2%; in [3] (setting [13]), 42.1 ± 2.7%; in data set [3] (setting [14]), 45.8 ± 2.6%; in data set [3] (setting [15]) it was 43.6 ± 3.1%; in [3] (setting [16]), 49.6 ± 1.2%. Further, the “% Free (corrected)” value in data set [3] (setting [18]) worked out at 42.8 ± 1.6%; in data set [3] (setting [19]), 44.2 ± 1.2%; in data set [3] (setting [20]), 45.2 ± 1.3%; in data set [3] (setting [21]), 42.8 ± 3.4%; in data set [3] (setting [22]), 44.7 ± 2.7%. For the same compound, the “interaction with HSA on addition of site IIA or IIIA drugs” value in [3] (warfarin, ibuprofen up to 8:1) is listed as “unaffected”.

By log P is commonly meant a log measure of how a compound divides between an organic and an aqueous phase.
